Converted amounts (≈) assume the structure as drawn.
Key:
Assay type in all cases: functional
[1] = system: Bacillus subtilis; experiment: Antibacterial activity against Bacillus subtilis assessed as zone of inhibition diameter at 1 mg/mL after 24 hrs […]; conditions: read-out: DIZ
How it was run: (§1)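 Agar diffusion: 5 mm sterile filter-paper disks loaded with test compound in DMF (1 mg/mL) placed on agar seeded with the bacterium, in triplicate; DMF alone as control; incubated 37 °C for 24 h; mean inhibition-zone diameter recorded in mm.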

[2] = system: Bacillus thuringiensis; experiment: Antibacterial activity against Bacillus thuringiensis assessed as zone of inhibition diameter at 1 mg/mL after 24 hrs […]; conditions: read-out: DIZ; how it was run: as §1
[3] = system: Escherichia coli; experiment: Antibacterial activity against Escherichia coli assessed as zone of inhibition diameter at 1 mg/mL after 24 hrs […]; conditions: read-out: DIZ; how it was run: as §1
[4] = system: Pseudomonas aeruginosa; experiment: Antibacterial activity against Pseudomonas aeruginosa assessed as zone of inhibition diameter at 1 mg/mL after 24 hrs […]; conditions: read-out: DIZ; how it was run: as §1
[5] = system: Fusarium oxysporum; experiment: Antifungal activity against Fusarium oxysporum assessed as zone of inhibition diameter at 1 mg/mL after 48 hrs […]; conditions: read-out: DIZ
How it was run: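 Agar diffusion: 5 mm sterile filter-paper disks loaded with test compound in DMF (1 mg/mL) placed on agar seeded with the fungus, in triplicate; DMF alone as control; incubated at 37 °C for fungal plates; mean inhibition-zone diameter recorded in mm.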

[6] = system: Bacillus subtilis; experiment: Antibacterial activity against Bacillus subtilis after 24-48 hrs by microdilution susceptibility test
How it was run: (§2)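 MIC by twofold serial dilution in wells, tested only for compounds giving inhibition zones >10 mm; microbial suspensions at 10⁶ CFU/mL inoculated into wells, incubated at 36 °C for 24–48 h, then MIC read.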

[7] = system: Bacillus thuringiensis; experiment: Antibacterial activity against Bacillus thuringiensis after 24-48 hrs by microdilution susceptibility test; how it was run: as §2
[8] = system: Escherichia coli; experiment: Antibacterial activity against Escherichia coli after 24-48 hrs by microdilution susceptibility test; how it was run: as §2
[9] = system: Pseudomonas aeruginosa; experiment: Antibacterial activity against Pseudomonas aeruginosa after 24-48 hrs by microdilution susceptibility test; how it was run: as §2
[10] = system: Botrytis fabae; experiment: Antifungal activity against Botrytis fabae after 24-48 hrs by microdilution susceptibility test; how it was run: as §2
[11] = system: Fusarium oxysporum; experiment: Antifungal activity against Fusarium oxysporum after 24-48 hrs by microdilution susceptibility test; how it was run: as §2

Row | Structure (SMILES) | zone of inhibition at 1000 µg/mL [1] | zone of inhibition at 1000 µg/mL [2] | zone of inhibition at 1000 µg/mL [3] | zone of inhibition at 1000 µg/mL [4] | zone of inhibition at 1000 µg/mL [5] | MIC [6] | MIC [7] | MIC [8] | MIC [9] | MIC [10] | MIC [11]
1 | NC1=Nc2ccccc2NC=C1C(=O)Nc1nc2ccccc2s1 | 37 mm | 31 mm | 25 mm | 37 mm | 25 mm | 6.25 µg/mL (≈ 18.6 µM) | 12.5 µg/mL (≈ 37.3 µM) | 25 µg/mL (≈ 74.5 µM) | 6.25 µg/mL (≈ 18.6 µM) | 12.5 µg/mL (≈ 37.3 µM) | 25 µg/mL (≈ 74.5 µM)
2 | Nc1oncc1C(=O)Nc1nc2ccccc2s1 | 19 mm | 25 mm | 19 mm | 19 mm | 25 mm | 50 µg/mL (≈ 192 µM) | 25 µg/mL (≈ 96.1 µM) | 50 µg/mL (≈ 192 µM) | 50 µg/mL (≈ 192 µM) | 6.25 µg/mL (≈ 24 µM) | 25 µg/mL (≈ 96.1 µM)
3 | N#C/C(=C/N)C(=O)Nc1nc2ccccc2s1 | 13 mm | 19 mm | 25 mm | 13 mm | 31 mm | 100 µg/mL (≈ 409 µM) | 50 µg/mL (≈ 205 µM) | 25 µg/mL (≈ 102 µM) | 100 µg/mL (≈ 409 µM) | 6.25 µg/mL (≈ 25.6 µM) | 12.5 µg/mL (≈ 51.2 µM)
4 | N#C/C(=C\NNc1ccccc1)C(=O)Nc1nc2ccccc2s1 | 13 mm | 19 mm | 31 mm | 25 mm | 31 mm | 100 µg/mL (≈ 298 µM) | 50 µg/mL (≈ 149 µM) | 12.5 µg/mL (≈ 37.3 µM) | 25 µg/mL (≈ 74.5 µM) | 6.25 µg/mL (≈ 18.6 µM) | 12.5 µg/mL (≈ 37.3 µM)
5 | Nc1[nH]ncc1C(=O)Nc1nc2ccccc2s1 | 31 mm | 19 mm | 31 mm | 31 mm | 37 mm | 12.5 µg/mL (≈ 48.2 µM) | 50 µg/mL (≈ 193 µM) | 12.5 µg/mL (≈ 48.2 µM) | 12.5 µg/mL (≈ 48.2 µM) | 3.12 µg/mL (≈ 12.1 µM) | 6.25 µg/mL (≈ 24.1 µM)
6 | CN(C)/C=C(\C#N)C(=O)Nc1nc2ccccc2s1 | 13 mm | 25 mm | 13 mm | 19 mm | 25 mm | 100 µg/mL (≈ 367 µM) | 25 µg/mL (≈ 91.8 µM) | 100 µg/mL (≈ 367 µM) | 50 µg/mL (≈ 184 µM) | 25 µg/mL (≈ 91.8 µM) | 25 µg/mL (≈ 91.8 µM)
7 | Nc1ncc(C(=O)Nc2nc3ccccc3s2)c(N)n1 | 31 mm | 25 mm | 25 mm | 19 mm | 37 mm | 12.5 µg/mL (≈ 43.7 µM) | 25 µg/mL (≈ 87.3 µM) | 25 µg/mL (≈ 87.3 µM) | 50 µg/mL (≈ 175 µM) | 3.12 µg/mL (≈ 10.9 µM) | 6.25 µg/mL (≈ 21.8 µM)
8 | N#Cc1cncn(-c2nc3ccccc3s2)c1=O | 31 mm | 19 mm | 19 mm | 19 mm | 19 mm | 12.5 µg/mL (≈ 49.2 µM) | 50 µg/mL (≈ 197 µM) | 50 µg/mL (≈ 197 µM) | 50 µg/mL (≈ 197 µM) | 12.5 µg/mL (≈ 49.2 µM) | 50 µg/mL (≈ 197 µM)
9 | N=c1c(C(=O)Nc2nc3ccccc3s2)cnc2sccn12 | 31 mm | 25 mm | 25 mm | 37 mm | 25 mm | 12.5 µg/mL (≈ 38.2 µM) | 25 µg/mL (≈ 76.4 µM) | 25 µg/mL (≈ 76.4 µM) | 6.25 µg/mL (≈ 19.1 µM) | 12.5 µg/mL (≈ 38.2 µM) | 25 µg/mL (≈ 76.4 µM)
10 | N#C/C(=C\NN)C(=O)Nc1nc2ccccc2s1 | 13 mm | 19 mm | 25 mm | 25 mm | 19 mm | 100 µg/mL (≈ 386 µM) | 50 µg/mL (≈ 193 µM) | 25 µg/mL (≈ 96.4 µM) | 25 µg/mL (≈ 96.4 µM) | 6.25 µg/mL (≈ 24.1 µM) | 50 µg/mL (≈ 193 µM)
11 | Nc1c(C(=O)Nc2nc3ccccc3s2)cnc2nnnn12 | 43 mm | 31 mm | 19 mm | 19 mm | 37 mm | 3.12 µg/mL (≈ 10 µM) | 12.5 µg/mL (≈ 40 µM) | 50 µg/mL (≈ 160 µM) | 50 µg/mL (≈ 160 µM) | 3.12 µg/mL (≈ 10 µM) | 6.25 µg/mL (≈ 20 µM)
12 | Nc1c(C(=O)Nc2nc3ccccc3s2)cnn1-c1ccccc1 | 31 mm | 19 mm | 19 mm | 19 mm | 19 mm | 12.5 µg/mL (≈ 37.3 µM) | 50 µg/mL (≈ 149 µM) | 50 µg/mL (≈ 149 µM) | 50 µg/mL (≈ 149 µM) | 12.5 µg/mL (≈ 37.3 µM) | 50 µg/mL (≈ 149 µM)
13 | N=c1c(C(=O)Nc2nc3ccccc3s2)cnc2ccccn12 | 37 mm | 31 mm | 31 mm | 19 mm | 25 mm | 6.25 µg/mL (≈ 19.4 µM) | 12.5 µg/mL (≈ 38.9 µM) | 12.5 µg/mL (≈ 38.9 µM) | 50 µg/mL (≈ 156 µM) | 6.25 µg/mL (≈ 19.4 µM) | 25 µg/mL (≈ 77.8 µM)
14 | O=C(N[C@H](CO)[C@H](O)c1ccc([N+](=O)[O-])cc1)C(Cl)Cl [CHLORAMPHENICOL] | 37 mm | 37 mm | 37 mm | 37 mm | – | 6.25 µg/mL (≈ 19.3 µM) | 6.25 µg/mL (≈ 19.3 µM) | 6.25 µg/mL (≈ 19.3 µM) | 6.25 µg/mL (≈ 19.3 µM) | – | –
15 | OC(Cn1cncn1)(Cn1cncn1)c1ccc(F)cc1F [FLUCONAZOLE] | – | – | – | – | 43 mm | – | – | – | – | 3.12 µg/mL (≈ 10.2 µM) | 3.12 µg/mL (≈ 10.2 µM)
16 | CN[C@@H]1[C@H](O[C@H]2[C@H](O[C@H]3[C@H](O)[C@@H](O)[C@H](N=C(N)N)[C@@H](O)[C@@H]3N=C(N)N)O[C@@H](C)[C@]2(O)C=O)O[C@@H](CO)[C@H](O)[C@H]1O [STREPTOMYCIN] | 43 mm | 37 mm | 37 mm | 37 mm | – | 3.12 µg/mL (≈ 5.37 µM) | 6.25 µg/mL (≈ 10.7 µM) | 6.25 µg/mL (≈ 10.7 µM) | 6.25 µg/mL (≈ 10.7 µM) | – | –

Reference: ChEMBL document CHEMBL1154787, “Enaminonitrile in heterocyclic synthesis: synthesis and antimicrobial evaluation of some new pyrazole, isoxazole and pyrimidine derivatives incorporating a benzothiazole moiety” (2009)
